Test results published in ChEMBL document CHEMBL4368893, “2,2-Dimethyl-3,4-dihydro-2H-1,4-benzoxazines as isosteres of 2,2-dimethylchromans acting as inhibitors of insulin release and vascular smooth muscle relaxants” (Medchemcomm, 2019).

How the values were obtained:
Thoracic aorta [1] = test: Myorelaxant activity in rat thoracic aortic rings assessed as relaxation of 30 mM KCl-induced contraction by force-displacement transducer based assay relative to KCl; assay type: functional, tissue-based
Summary of the method: (§1)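 Aortic rings from adult fed Wistar rats. Kept at 37 °C in oxygenated medium (95% O2/5% CO2) and equilibrated 60 min. Contraction raised with 30 or 80 mM KCl and recorded isometrically by force transducer. Drug added cumulatively, up to maximal relaxation or 200 µM. Response expressed as % of KCl contraction; EC50 from concentration–response curves, mean ± SEM (n).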

[2] = Inhibition of glucose-induced insulin release in rat pancreatic islets assessed as residual insulin secretion at 1 uM incubated for 90 mins incubated in presence of 16.7 mM glucose by radioimmunology assay; assay type: functional
Summary of the method: (§2)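 Islets isolated from adult fed Wistar rats by collagenase digestion, used fresh. Groups of 10 islets pre-incubated 30 min at 37 °C in bicarbonate salt medium with 2.8 mM glucose and 0.5% albumin, gassed O2/CO2 95:5. Then 90 min at 37 °C with 16.7 mM glucose plus compound. Insulin by RIA against rat insulin standard. Output is % of control secretion, mean ± SEM (n).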

[3] = Inhibition of glucose-induced insulin release in rat pancreatic islets assessed as residual insulin secretion at 10 uM incubated for 90 mins incubated in presence of 16.7 mM glucose by radioimmunology assay; assay type: functional; summary of the method: as §2
Thoracic aorta [4] = test: Myorelaxant activity in rat thoracic aortic rings assessed as relaxation of 80 mM KCl-induced contraction by force-displacement transducer based assay relative to KCl; assay type: functional, tissue-based; summary of the method: as §1
Thoracic aorta [5] = test: Myorelaxant activity in rat thoracic aortic rings assessed as relaxation of 30 mM KCl-induced contraction in presence of 10 uM K-ATP channel blocker glibenclamide by force-displacement transducer based assay relative to KCl; assay type: functional, tissue-based
Summary of the method: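 Wistar rat aortic rings in oxygenated medium at 37 °C, equilibrated 60 min, with 10 µM glibenclamide present throughout. Precontracted with 30 mM KCl; isometric tension recorded by transducer. Cumulative drug addition to maximal relaxation or 200 µM. Tension expressed as % of KCl response; EC50 (50% inhibition of plateau) from concentration–response curves.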

SMILES | EC50 (Thoracic aorta [1]) [µM] | Activity [2] [%] | Activity [3] [%] | EC50 (Thoracic aorta [4]) [µM] | EC50 (Thoracic aorta [5]) [µM]
CC1(C)CN(NC(=S)Nc2ccc(C#N)cc2)c2cc(Cl)ccc2O1 | > 30 | 73.3 | 10.8 |  | 
CC1(C)CN(NC(=S)Nc2cccc(Cl)c2)c2cc(Cl)ccc2O1 | > 30 |  | 71.8 |  | 
CC1(C)CN(NC(=O)Nc2cccc(C#N)c2)c2cc(Cl)ccc2O1 | 1.9 to 3.1 | 79.5 | 35.7 | 5 | 3.9
CC1(C)CN(NC(=S)Nc2ccc(Cl)cc2)c2cc(Cl)ccc2O1 | > 30 |  | 81.4 |  | 
CC1(C)CN(NC(=O)Nc2ccc(C#N)cc2)c2cc(Cl)ccc2O1 | 3.7 | 79 | 43.1 |  | 
CC1(C)CN(NC(=O)Nc2cccc(Cl)c2)c2cc(Cl)ccc2O1 | 9.9 | 92.5 | 46 |  | 
CC1(C)CN(NC(=S)Nc2cccc(C#N)c2)c2cc(Cl)ccc2O1 | > 30 | 83.1 | 27 |  | 
CC1(C)CN(NC(=O)Nc2ccc(Cl)cc2)c2cc(Cl)ccc2O1 | 13.3 | 89.5 | 56.2 |  | 
